Source: ChEMBL document CHEMBL4359917, “Design, synthesis, and biological evaluation of novel benzodiazepine derivatives as anticancer agents through inhibition of tubulin polymerization in vitro and in vivo” (Eur J Med Chem, 2019)

Columns and labels:
A549 [1] = experiment: Antiproliferative activity against human A549 cells assessed as cell growth inhibition measured after 48 hrs by MTT assay; type: functional, cell-based; conditions: A549, 48 h
Outline: (§1)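 Cancer cell lines exposed to compounds for 48 h; viability read by MTT assay. IC50 reported as mean ± SD from at least three independent experiments.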

HCT-116 = experiment: Antiproliferative activity against human HCT116 cells assessed as cell growth inhibition measured after 48 hrs by MTT assay; type: functional, cell-based; conditions: HCT-116, 48 h; outline: as §1
HeLa = experiment: Antiproliferative activity against human HeLa cells assessed as cell growth inhibition measured after 48 hrs by MTT assay; type: functional, cell-based; outline: as §1
MDA-MB-231 = experiment: Antiproliferative activity against human MDA-MB-231 cells assessed as cell growth inhibition measured after 48 hrs by MTT assay; type: functional, cell-based; conditions: MDA-MB-231, 48 h; outline: as §1
HepG2 = experiment: Antiproliferative activity against human HepG2 cells assessed as cell growth inhibition measured after 48 hrs by MTT assay; type: functional, cell-based; conditions: HepG2, 48 h; outline: as §1
A549 [2] = experiment: Antitumour activity against human A549 cells xenografted in BALB/c nude mouse assessed as tumour volume at 30 mg/kg, ip administered every other day measured at day 26 by electronic caliper method (reference value: 2006.37 mm3); type: functional
A549 [3] = experiment: Antitumour activity against human A549 cells xenografted in BALB/c nude mouse assessed as tumour weight at 30 mg/kg, ip administered every other day measured at day 26 by electronic caliper method (reference value: 1.894 g); type: functional
[4] = Solubility of compound in water; type: physicochemical; conditions: buffer
A549 [5] = experiment: Antitumour activity against human A549 cells xenografted in BALB/c nude mouse assessed as tumour growth inhibition at 30 mg/kg, ip administered every other day measured at day 26 by electronic caliper method relative to control; type: functional; conditions: 624 h, read-out: GI
[6] = Toxicity in BALB/c nude mouse xenografted with human A549 cells assessed as effect on body weight at 30 mg/kg, ip administered every other day measured for 26 days; type: organism-based; conditions: in vivo, 624 h
[7] = Metabolic stability in Sprague-Dawley rat liver microsomes assessed as parent compound remaining after 30 mins in presence of NADPH by HPLC-UV-MS analysis; type: ADME, Microsome; conditions: read-out: Stability
Outline: (§2)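 Compound incubated with rat liver microsomes in buffer containing an NADPH regenerating system. Percentage of parent remaining was determined at time points up to 180 min, and half-life was derived.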

[8] = Metabolic stability in Sprague-Dawley rat liver microsomes assessed as parent compound remaining after 60 mins in presence of NADPH by HPLC-UV-MS analysis; type: ADME, Microsome; conditions: read-out: Stability; outline: as §2
[9] = Metabolic stability in Sprague-Dawley rat liver microsomes assessed as parent compound remaining after 150 mins in presence of NADPH by HPLC-UV-MS analysis; type: ADME, Microsome; outline: as §2
[10] = Metabolic stability in Sprague-Dawley rat liver microsomes assessed as parent compound remaining after 90 mins in presence of NADPH by HPLC-UV-MS analysis; type: ADME, Microsome; conditions: read-out: Stability; outline: as §2
[11] = Half-life in Sprague-Dawley rat liver microsomes in presence of NADPH by HPLC-UV-MS analysis; type: ADME, Microsome; outline: as §2
[12] = Metabolic stability in Sprague-Dawley rat liver microsomes assessed as parent compound remaining after 120 mins in presence of NADPH by HPLC-UV-MS analysis; type: ADME, Microsome; conditions: read-out: Stability; outline: as §2
in vitro = conditions: Sprague-Dawley, rat, liver microsomes

SMILES | IC50 (A549 [1]) | IC50 (HCT-116) | IC50 (HeLa) | IC50 (MDA-MB-231) | IC50 (HepG2) | also measured
COc1ccc2c(c1O)NC(=O)CN=C2c1cc(OC)c(OC)c(N(C)C)c1 | 66.2 nM | 53 nM | 54.9 nM | 91 nM | 52 nM | 
COc1ccc2c(c1O)NC(=O)CN=C2c1ccc(OC)c2c1OC(C)(C)C=C2 | 433 nM | 207 nM | 1870 nM | 3710 nM | 4590 nM | 
COc1cc(-c2cc(=O)[nH]c3c(O)c(OC)ccc23)cc([Se]C)c1OC | 60.7 nM | 124 nM | 51.7 nM | 69 nM | 22 nM | 
COc1cc(-c2c(C)c(=O)[nH]c3c(O)c(OC)ccc23)cc(SC)c1OC | 86 nM | 229 nM | 158 nM | 133 nM | 303 nM | 
COc1cc(C2=NCC(=O)Nc3c2ccc(OC)c3OP(=O)([O-])[O-])cc(SC)c1OC.[Na+].[Na+] |  |  |  |  |  | Activity (A549 [2]): 369.25 mm3; Activity (A549 [3]): 0.373 g; solubility [4]: Soluble; inhibition in vivo at 30 mg/kg (A549 [5]): 79.3%; Activity [6]: Non-Toxic
COc1cc(C2=NCC(=O)Nc3c2ccc(OC)c3OP(=O)([O-])[O-])cc(OC)c1OC.[Na+].[Na+] |  |  |  |  |  | Activity (A549 [2]): 408.17 mm3; Activity (A549 [3]): 0.415 g; inhibition in vivo at 30 mg/kg (A549 [5]): 77.7%
COc1ccc2c(c1O)NC(=O)CN=C2c1cc(OC)c(OC)c(SC)c1 | 18.7 nM | 10.8 nM | 16.5 nM | 24.7 nM | 14.2 nM | 
COc1ccc(/C=C\c2cc(OC)c(OC)c(OC)c2)cc1O [COMBRETASTATIN A4] |  |  |  |  |  | remaining at 0.5 h [7]: 66.3%; remaining at 1 h [8]: 36.4%; Stability ([9]; microsomes, 2.5 h): Unstable; remaining at 1.5 h [10]: 21.6%; half-life [11]: < 60 min; remaining at 2 h [12]: 17.9%
COc1ccc2c(c1O)NC(=O)CN=C2c1cc2c(c(OC)c1)OC(C)(C)C=C2 | 56.2 nM | 13.9 nM | 34.7 nM | 69 nM | 30.5 nM | 
COc1cc(-c2cc(=O)[nH]c3c(O)c(OC)ccc23)cc(SC)c1OC | 61.8 nM | 28.8 nM | 35.5 nM | 70 nM | 51.7 nM | 
COc1ccc2c(c1O)NC(=O)C(C)N=C2c1cc(OC)c(OC)c(SC)c1 (centres undefined) | 93 nM | 89 nM | 1070 nM | 295 nM | 295 nM | 
COc1ccc(/C=C\c2cc(OC)c(OC)c(OC)c2)cc1OP(=O)([O-])[O-].[Na+].[Na+] [FOSBRETABULIN DISODIUM] |  |  |  |  |  | Activity (A549 [2]): 984.86 mm3; Activity (A549 [3]): 0.879 g; inhibition in vivo at 30 mg/kg (A549 [5]): 52.8%
COc1ccc2c(c1O)NC(=O)CN=C2c1cc(OC)c(OC)c(OC)c1 | 9.15 nM | 16.6 nM | 18.1 nM | 54.6 nM | 15.7 nM | remaining at 0.5 h [7]: 94.3%; remaining at 1 h [8]: 85.5%; remaining at 2.5 h ([9]; Sprague-Dawley, liver microsomes, read-out: Stability): 55.2%; remaining at 1.5 h [10]: 76.2%; half-life [11]: 158 min; remaining at 2 h [12]: 65.3%; remaining at 3 h (in vitro): 49.9%
COc1cc(C2=NCC(=O)Nc3c2ccc(OC)c3OP(=O)([O-])[O-])cc([Se]C)c1OC.[Na+].[Na+] |  |  |  |  |  | Activity (A549 [2]): 215.2 mm3; Activity (A549 [3]): 0.201 g; solubility [4]: Soluble; inhibition in vivo at 30 mg/kg (A549 [5]): 89.3%; Activity [6]: Non-Toxic
